Calls of active or inactive are those of the source. The rule behind the calls is not given here.
Key:
MIA PaCa-2 [1] = assay: Cell cycle arrest in human MIAPaCa2 cells at 100 nM after 24 hrs by propidium iodide staining based FACS analysis; format: functional
Method in brief: (§1)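 Cells (1 × 10^6) seeded in 12-well plates and held overnight, then exposed to increasing concentrations of test compound or 100 nM axitinib (VEGFR-2 inhibition control) for 24 h at 37 °C, 5% CO2. Fixed in cold 70% ethanol, stained with propidium iodide for 30 min, DNA content read by flow cytometry on 10,000 gated events; three independent experiments, means ± SD.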

CCRF-CEM [2] = assay: Cell cycle arrest in human CCRF-CEM cells at 100 nM after 24 hrs by propidium iodide staining based FACS analysis; format: functional; method in brief: as §1
Jurkat [3] = assay: Cell cycle arrest in human Jurkat cells at 100 nM after 24 hrs by propidium iodide staining based FACS analysis; format: functional; method in brief: as §1
ADR5000 cell line [4] = assay: Cell cycle arrest in human CEM/ADR5000 cells at 100 nM after 24 hrs by propidium iodide staining based FACS analysis; format: functional; method in brief: as §1
A549 [5] = assay: Cell cycle arrest in human A549 cells at 100 nM after 24 hrs by propidium iodide staining based FACS analysis; format: functional; method in brief: as §1
[6] = Selectivity index, ratio of IC50 for human PBMC to IC50 for human Jurkat cells; format: toxicity; conditions: PBMC versus Jurkat cells, read-out: Ratio IC50
Method in brief: (§2)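 Selectivity index calculated as MTT IC50 in PBMC divided by MTT IC50 in the cancer line. Both values come from the 24 h MTT viability assay.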

[7] = molecular target: T1, Vascular endothelial growth factor receptor 1 (Homo sapiens, UniProt P17948); assay: Inhibition of recombinant human N-terminal GST-tagged VEGFR1 (K784 to I1338 residues) expressed in sf9 cells using Poly(Glu,Tyr) 4:1 as substrate after 60 mins in presence of [gamma33P]-ATP by scintillation counting method
Method in brief: (§3)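 Radiometric 33PanQinase assay using recombinant human kinases from Sf9 or E. coli, purified by affinity chromatography. ATP at the apparent Km, plus [γ-33P]-ATP. Compound tested at 1−10 000 nM, 1% DMSO. Incubated 60 min at 30 °C, stopped with 2% H3PO4, 33Pi incorporation counted by scintillation.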

Jurkat [8] = assay: Cell cycle arrest in human Jurkat cells assessed as accumulation at sub-G1 phase after 24 hrs by propidium iodide staining based FACS analysis; format: functional
Method in brief: (§4)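 Cells (1 × 10^6) seeded, incubated overnight, then exposed 24 h at 37 °C and 5% CO2 to increasing concentrations of compound (100 nM axitinib as VEGFR-2 control). Fixed in cold 70% ethanol, stained with propidium iodide for 30 min. DNA content read by flow cytometry, 10,000 gated events per sample. Sub-G1 fraction taken as apoptosis. Three independent experiments.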

[9] = molecular target: T2, Vascular endothelial growth factor receptor 3 (Homo sapiens, UniProt P35916); assay: Inhibition of recombinant human N-terminal GST/His6-tagged VEGFR3 (N799 to R1298 residues) expressed in sf9 cells assessed as equivalents of test compound required to show 50% inhibition using Poly(Glu,Tyr) 4:1 as substrate after 60 mins in presence of [gamma33P]-ATP by scintillation counting method; method in brief: as §3
T2 sequence (P35916 whole entry, the tested form may be a part): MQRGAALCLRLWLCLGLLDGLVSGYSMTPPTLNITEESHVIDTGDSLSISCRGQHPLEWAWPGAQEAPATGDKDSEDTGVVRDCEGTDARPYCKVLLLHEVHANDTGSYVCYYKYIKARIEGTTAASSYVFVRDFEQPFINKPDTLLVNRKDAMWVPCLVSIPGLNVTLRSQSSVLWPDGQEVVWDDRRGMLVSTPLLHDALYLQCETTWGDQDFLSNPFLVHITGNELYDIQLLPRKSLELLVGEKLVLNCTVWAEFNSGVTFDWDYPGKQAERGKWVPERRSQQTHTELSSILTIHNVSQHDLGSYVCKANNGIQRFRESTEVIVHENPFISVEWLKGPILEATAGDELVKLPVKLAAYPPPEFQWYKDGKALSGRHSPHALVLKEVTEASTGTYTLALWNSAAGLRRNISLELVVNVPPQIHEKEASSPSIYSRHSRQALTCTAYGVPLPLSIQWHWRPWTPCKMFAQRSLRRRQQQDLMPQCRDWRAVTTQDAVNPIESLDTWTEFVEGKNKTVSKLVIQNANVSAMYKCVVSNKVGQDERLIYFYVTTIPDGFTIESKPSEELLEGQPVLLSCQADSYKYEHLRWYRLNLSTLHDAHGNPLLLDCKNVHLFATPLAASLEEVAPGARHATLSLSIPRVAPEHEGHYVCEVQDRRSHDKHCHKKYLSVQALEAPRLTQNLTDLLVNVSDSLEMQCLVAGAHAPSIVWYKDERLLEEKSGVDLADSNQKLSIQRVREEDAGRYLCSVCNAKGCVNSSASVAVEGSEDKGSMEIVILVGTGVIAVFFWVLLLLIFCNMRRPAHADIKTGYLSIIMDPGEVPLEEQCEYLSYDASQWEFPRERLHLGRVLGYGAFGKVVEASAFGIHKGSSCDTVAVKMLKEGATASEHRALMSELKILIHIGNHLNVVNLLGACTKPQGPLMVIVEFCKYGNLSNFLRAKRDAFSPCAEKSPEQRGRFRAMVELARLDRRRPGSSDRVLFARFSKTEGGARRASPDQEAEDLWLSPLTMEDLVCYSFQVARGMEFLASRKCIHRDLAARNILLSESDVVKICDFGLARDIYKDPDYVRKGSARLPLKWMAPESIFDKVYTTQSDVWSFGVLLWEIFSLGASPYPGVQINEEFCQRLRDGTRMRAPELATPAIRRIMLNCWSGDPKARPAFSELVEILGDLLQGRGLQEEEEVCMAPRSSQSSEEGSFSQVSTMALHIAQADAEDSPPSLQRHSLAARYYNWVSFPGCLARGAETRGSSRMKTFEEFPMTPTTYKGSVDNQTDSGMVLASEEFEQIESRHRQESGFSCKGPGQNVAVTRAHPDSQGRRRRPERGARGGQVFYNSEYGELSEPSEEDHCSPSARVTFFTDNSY

ADR5000 cell line [10] = assay: Cell cycle arrest in human CEM/ADR5000 cells assessed as accumulation at sub-G1 phase after 24 hrs by propidium iodide staining based FACS analysis; format: functional; method in brief: as §4
[11] = molecular target: T2, Vascular endothelial growth factor receptor 3; assay: Inhibition of recombinant human N-terminal GST/His6-tagged VEGFR3 (N799 to R1298 residues) expressed in sf9 cells using Poly(Glu,Tyr) 4:1 as substrate after 60 mins in presence of [gamma33P]-ATP by scintillation counting method; method in brief: as §3
[12] = molecular target: T3, Tyrosine-protein kinase ABL2 (Homo sapiens, UniProt P42684); assay: Inhibition of recombinant human N-terminal GST/His6-tagged ABL2 (M1 to P650 residues) expressed in sf9 cells using Poly(Glu,Tyr) 4:1 as substrate after 60 mins in presence of [gamma33P]-ATP by scintillation counting method; method in brief: as §3
T3 sequence (P42684 whole entry, the tested form may be a part): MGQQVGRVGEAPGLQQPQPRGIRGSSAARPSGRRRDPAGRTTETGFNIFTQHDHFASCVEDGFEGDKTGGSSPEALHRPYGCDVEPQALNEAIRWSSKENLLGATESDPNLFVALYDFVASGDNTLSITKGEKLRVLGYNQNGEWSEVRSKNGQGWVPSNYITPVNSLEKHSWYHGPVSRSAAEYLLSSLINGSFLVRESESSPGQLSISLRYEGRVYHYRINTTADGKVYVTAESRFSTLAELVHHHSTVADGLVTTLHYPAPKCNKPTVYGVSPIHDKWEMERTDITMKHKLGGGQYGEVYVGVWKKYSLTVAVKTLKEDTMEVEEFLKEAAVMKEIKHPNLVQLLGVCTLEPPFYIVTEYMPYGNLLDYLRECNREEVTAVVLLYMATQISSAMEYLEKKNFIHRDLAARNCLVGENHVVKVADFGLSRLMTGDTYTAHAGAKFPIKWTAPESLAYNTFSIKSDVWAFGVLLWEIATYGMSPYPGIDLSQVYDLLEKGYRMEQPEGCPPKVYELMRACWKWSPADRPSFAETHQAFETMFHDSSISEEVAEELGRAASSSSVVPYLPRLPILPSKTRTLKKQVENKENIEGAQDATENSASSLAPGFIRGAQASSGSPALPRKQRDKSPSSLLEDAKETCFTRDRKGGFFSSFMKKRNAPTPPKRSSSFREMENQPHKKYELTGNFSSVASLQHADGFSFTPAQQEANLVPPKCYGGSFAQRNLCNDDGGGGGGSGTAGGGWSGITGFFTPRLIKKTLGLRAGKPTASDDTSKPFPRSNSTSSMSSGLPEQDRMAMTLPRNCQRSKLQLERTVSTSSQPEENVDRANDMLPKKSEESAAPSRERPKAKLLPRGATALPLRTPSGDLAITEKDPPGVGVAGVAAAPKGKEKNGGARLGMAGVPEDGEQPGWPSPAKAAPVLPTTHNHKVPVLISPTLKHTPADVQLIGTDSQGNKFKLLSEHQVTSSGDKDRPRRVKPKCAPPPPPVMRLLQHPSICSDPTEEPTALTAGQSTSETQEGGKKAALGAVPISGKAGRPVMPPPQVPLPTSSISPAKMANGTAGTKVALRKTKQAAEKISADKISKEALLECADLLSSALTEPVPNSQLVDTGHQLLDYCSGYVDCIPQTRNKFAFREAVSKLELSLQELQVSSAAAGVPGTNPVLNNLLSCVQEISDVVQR

A549 [13] = assay: Cell cycle arrest in human A549 cells assessed as accumulation at sub-G1 phase after 24 hrs by propidium iodide staining based FACS analysis; format: functional; method in brief: as §4
CCRF-CEM [14] = assay: Cytotoxicity against human CCRF-CEM cells assessed as reduction in cell viability after 24 hrs by MTT assay; format: functional, cell-based
Method in brief: (§5)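 Cancer lines or PBMC from healthy human donors seeded in 96-well plates. Exposed to various compound concentrations for 24 h at 37 °C, 5% CO2. MTT solution (5 mg/mL) then added and incubated 2 h more. IC50 obtained by nonlinear regression. Mean ± SD of three independent experiments.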

MIA PaCa-2 [15] = assay: Cell cycle arrest in human MIAPaCa2 cells assessed as accumulation at sub-G1 phase after 24 hrs by propidium iodide staining based FACS analysis; format: functional; method in brief: as §4
MIA PaCa-2 [16] = assay: Cell cycle arrest in human MIAPaCa2 cells assessed as accumulation at S phase at 1 nM after 24 hrs by propidium iodide staining based FACS analysis; format: functional; method in brief: as §4
[17] = Selectivity index, ratio of IC50 for human PBMC to IC50 for human CEM/ADR5000 cells; format: toxicity; conditions: PBMC versus CEM/ADR5000 cells, read-out: Ratio IC50; method in brief: as §2
CCRF-CEM [18] = assay: Cell cycle arrest in human CCRF-CEM cells assessed as accumulation at sub-G1 phase after 24 hrs by propidium iodide staining based FACS analysis; format: functional; method in brief: as §4
[19] = Selectivity index, ratio of IC50 for human PBMC to IC50 for human CCRF-CEM cells; format: toxicity; conditions: PBMC versus CCRF-CEM cells, read-out: Ratio IC50; method in brief: as §2
[20] = molecular target: T1, Vascular endothelial growth factor receptor 1; assay: Inhibition of recombinant human N-terminal GST-tagged VEGFR1 (K784 to I1338 residues) expressed in sf9 cells assessed as equivalents of test compound required to show 50% inhibition using Poly(Glu,Tyr) 4:1 as substrate after 60 mins in presence of [gamma33P]-ATP by scintillation counting method; method in brief: as §3
[21] = Selectivity index, ratio of IC50 for human PBMC to IC50 for human MIAPaCa2 cells; format: toxicity; conditions: PBMC versus MIAPaCa2 cells, read-out: Ratio IC50; method in brief: as §2
Jurkat [22] = assay: Cytotoxicity against human Jurkat cells assessed as reduction in cell viability after 24 hrs by MTT assay; format: functional, cell-based; method in brief: as §5
[23] = molecular target: T4, Vascular endothelial growth factor receptor 2 (Homo sapiens, UniProt P35968); assay: Inhibition of recombinant human N-terminal GST-tagged VEGFR2 (D807 to V1356 residues) expressed in sf9 cells using Poly(Glu,Tyr) 4:1 as substrate after 60 mins in presence of [gamma33P]-ATP by scintillation counting method; method in brief: as §3
T4 sequence (P35968 whole entry, the tested form may be a part): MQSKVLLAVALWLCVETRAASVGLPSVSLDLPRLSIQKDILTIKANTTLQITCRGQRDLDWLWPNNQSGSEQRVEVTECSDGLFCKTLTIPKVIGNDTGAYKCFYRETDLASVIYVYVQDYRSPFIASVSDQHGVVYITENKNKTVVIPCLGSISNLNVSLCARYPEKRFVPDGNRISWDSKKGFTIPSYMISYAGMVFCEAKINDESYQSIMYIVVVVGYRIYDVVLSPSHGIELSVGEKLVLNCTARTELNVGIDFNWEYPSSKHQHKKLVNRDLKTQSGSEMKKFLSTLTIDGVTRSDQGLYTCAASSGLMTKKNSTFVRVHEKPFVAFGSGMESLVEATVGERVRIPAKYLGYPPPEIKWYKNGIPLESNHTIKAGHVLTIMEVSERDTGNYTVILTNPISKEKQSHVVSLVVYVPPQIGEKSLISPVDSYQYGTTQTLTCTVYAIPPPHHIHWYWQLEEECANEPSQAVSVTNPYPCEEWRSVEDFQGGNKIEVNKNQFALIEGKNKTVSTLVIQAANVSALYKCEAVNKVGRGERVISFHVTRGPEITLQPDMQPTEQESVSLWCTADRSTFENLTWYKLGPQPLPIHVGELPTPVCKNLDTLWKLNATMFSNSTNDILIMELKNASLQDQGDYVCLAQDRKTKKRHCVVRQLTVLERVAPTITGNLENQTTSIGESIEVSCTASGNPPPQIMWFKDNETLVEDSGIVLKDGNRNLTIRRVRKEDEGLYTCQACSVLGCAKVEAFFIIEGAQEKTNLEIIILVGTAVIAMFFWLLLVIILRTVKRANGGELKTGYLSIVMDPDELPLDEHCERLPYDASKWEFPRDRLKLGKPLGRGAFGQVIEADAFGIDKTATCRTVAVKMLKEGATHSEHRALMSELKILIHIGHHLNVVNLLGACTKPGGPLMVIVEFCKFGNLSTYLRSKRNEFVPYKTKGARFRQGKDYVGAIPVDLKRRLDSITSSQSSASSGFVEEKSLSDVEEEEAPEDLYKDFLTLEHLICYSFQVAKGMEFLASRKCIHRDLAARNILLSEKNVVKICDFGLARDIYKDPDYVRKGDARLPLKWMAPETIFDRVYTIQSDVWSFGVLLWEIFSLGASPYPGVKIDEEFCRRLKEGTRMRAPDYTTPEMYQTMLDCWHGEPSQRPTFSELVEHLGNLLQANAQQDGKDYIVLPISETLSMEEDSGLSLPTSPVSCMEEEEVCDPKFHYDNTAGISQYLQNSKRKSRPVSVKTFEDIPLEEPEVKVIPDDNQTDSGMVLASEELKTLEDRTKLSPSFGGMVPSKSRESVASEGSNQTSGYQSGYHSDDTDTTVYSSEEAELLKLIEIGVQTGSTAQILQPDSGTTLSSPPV

A549 [24] = assay: Cytotoxicity against human A549 cells assessed as reduction in cell viability after 24 hrs by MTT assay; format: functional, cell-based; conditions: A549, 24 h; method in brief: as §5
[25] = molecular target: T3, Tyrosine-protein kinase ABL2; assay: Inhibition of recombinant human N-terminal GST/His6-tagged ABL2 (M1 to P650 residues) expressed in sf9 cells assessed as equivalents of test compound required to show 50% inhibition using Poly(Glu,Tyr) 4:1 as substrate after 60 mins in presence of [gamma33P]-ATP by scintillation counting method; method in brief: as §3
MIA PaCa-2 [26] = assay: Cytotoxicity against human MIAPaCa2 cells assessed as reduction in cell viability after 24 hrs by MTT assay; format: functional, cell-based; conditions: MIA PaCa-2, 24 h; method in brief: as §5
[27] = molecular target: T4, Vascular endothelial growth factor receptor 2; assay: Inhibition of recombinant human N-terminal GST-tagged VEGFR2 (D807 to V1356 residues) expressed in sf9 cells assessed as equivalents of test compound required to show 50% inhibition using Poly(Glu,Tyr) 4:1 as substrate after 60 mins in presence of [gamma33P]-ATP by scintillation counting method; method in brief: as §3
[28] = molecular target: T5, Mast/stem cell growth factor receptor Kit (Homo sapiens, UniProt P10721); assay: Inhibition of recombinant human N-terminal GST/His6-tagged c-KIT (T544 to V976 residues) expressed in sf9 cells using Poly(Glu,Tyr) 4:1 as substrate after 60 mins in presence of [gamma33P]-ATP by scintillation counting method; method in brief: as §3
T5 sequence (P10721 whole entry, the tested form may be a part): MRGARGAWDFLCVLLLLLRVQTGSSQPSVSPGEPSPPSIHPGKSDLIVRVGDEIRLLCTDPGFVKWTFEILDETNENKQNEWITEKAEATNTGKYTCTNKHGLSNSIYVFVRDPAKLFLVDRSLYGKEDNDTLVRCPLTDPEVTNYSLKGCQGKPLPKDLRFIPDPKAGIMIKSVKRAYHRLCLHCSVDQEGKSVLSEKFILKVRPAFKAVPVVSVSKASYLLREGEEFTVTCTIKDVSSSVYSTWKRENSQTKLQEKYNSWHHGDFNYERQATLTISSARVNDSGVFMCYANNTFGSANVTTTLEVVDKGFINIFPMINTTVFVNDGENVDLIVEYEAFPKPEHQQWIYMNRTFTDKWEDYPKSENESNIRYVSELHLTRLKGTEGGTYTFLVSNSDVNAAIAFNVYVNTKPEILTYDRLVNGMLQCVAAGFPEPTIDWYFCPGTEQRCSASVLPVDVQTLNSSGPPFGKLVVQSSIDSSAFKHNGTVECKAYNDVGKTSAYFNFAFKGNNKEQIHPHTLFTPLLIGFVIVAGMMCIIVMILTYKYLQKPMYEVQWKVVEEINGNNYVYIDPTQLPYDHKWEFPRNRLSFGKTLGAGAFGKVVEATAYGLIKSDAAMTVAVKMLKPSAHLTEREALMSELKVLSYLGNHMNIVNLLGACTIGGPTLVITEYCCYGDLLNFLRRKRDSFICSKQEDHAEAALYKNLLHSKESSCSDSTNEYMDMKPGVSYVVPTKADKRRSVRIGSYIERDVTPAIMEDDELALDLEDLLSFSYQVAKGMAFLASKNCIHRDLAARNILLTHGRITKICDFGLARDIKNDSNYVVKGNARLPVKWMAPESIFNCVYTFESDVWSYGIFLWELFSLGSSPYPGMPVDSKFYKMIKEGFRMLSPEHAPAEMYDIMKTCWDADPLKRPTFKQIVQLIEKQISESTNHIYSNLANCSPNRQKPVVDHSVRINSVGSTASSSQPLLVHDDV

PBMC = assay: Cytotoxicity against human PBMC assessed as reduction in cell viability after 24 hrs by MTT assay; format: cell-based; method in brief: as §5
[29] = molecular target: T5, Mast/stem cell growth factor receptor Kit; assay: Inhibition of recombinant human N-terminal GST/His6-tagged c-KIT (T544 to V976 residues) expressed in sf9 cells assessed as equivalents of test compound required to show 50% inhibition using Poly(Glu,Tyr) 4:1 as substrate after 60 mins in presence of [gamma33P]-ATP by scintillation counting method; method in brief: as §3
[30] = Selectivity index, ratio of IC50 for human PBMC to IC50 for human A549 cells; format: toxicity; conditions: PBMC versus A549 cells, read-out: Ratio IC50; method in brief: as §2
ADR5000 cell line [31] = assay: Cytotoxicity against human CEM/ADR5000 cells assessed as reduction in cell viability after 24 hrs by MTT assay; format: functional, cell-based; conditions: ADR5000, 24 h; method in brief: as §5
[32] = Cytotoxicity against human PBMC assessed as cell viability at 80 uM after 24 hrs by MTT assay relative to control; format: cell-based; conditions: read-out: Activity; method in brief: as §5
MIA PaCa-2 [33] = assay: Cell cycle arrest in human MIAPaCa2 cells at 1 to 1000 nM after 24 hrs by propidium iodide staining based FACS analysis; format: functional; method in brief: as §4

| SMILES | selectivity ratio [6] | IC50 [7] | IC50 [11] | IC50 [12] | IC50 (CCRF-CEM [14]) | selectivity ratio [19] | Activity [20] | IC50 (Jurkat [22]) | IC50 [23] | IC50 (A549 [24]) | Activity [25] | IC50 (MIA PaCa-2 [26]) | Activity [27] | IC50 [28] | IC50 (PBMC) | Activity [29] | selectivity ratio [30] | IC50 (ADR5000 cell line [31]) | also measured |
| --- | --- | --- | --- | --- | --- | --- | --- | --- | --- | --- | --- | --- | --- | --- | --- | --- | --- | --- | --- |
| CNC(=O)c1ccccc1Sc1ccc2c(/C=C/c3ccccn3)n[nH]c2c1 |  |  |  |  |  |  |  |  |  |  |  |  |  |  |  |  |  |  | Activity (MIA PaCa-2 [1]): Active; Activity (CCRF-CEM [2]): Active; Activity (Jurkat [3]): Active; Activity (ADR5000 cell line [4]): Active; Activity (A549 [5]): Active |
| O=C(CCCC(=O)N1C[C@@H](CCl)c2c1cc(O)c1ccccc21)N1C[C@@H](CCl)c2c1cc(O)c1ccccc21 | 1430 | 1270 nM | 4200 nM | 685 nM | 0.9 nM | 2220 | 283 equiv | 1.4 nM | 530 nM | 2.7 nM | 457 equiv | 14.1 nM | 230 equiv | 3000 nM | 2000 nM | 233 equiv | 741 | 6.9 nM | inhibition [7]: Dose-dependent effect; Activity (Jurkat [8]): Dose-dependent effect; Activity [9]: 894 equiv; Activity (ADR5000 cell line [10]): Dose-dependent effect; inhibition [11]: Dose-dependent effect; inhibition [12]: Dose-dependent effect; Activity (A549 [13]): Dose-dependent effect; Activity (MIA PaCa-2 [15]): Dose-dependent effect; Activity (MIA PaCa-2 [16]): Active; selectivity ratio [17]: 290; Activity (CCRF-CEM [18]): Dose-dependent effect; selectivity ratio [21]: 142; inhibition [23]: Dose-dependent effect; inhibition [28]: Dose-dependent effect |
| C[C@@H]1CN(C(=O)CCCC(=O)N2C[C@@H](C)c3c2cc(O)c2ccccc32)c2cc(O)c3ccccc3c21 | > 121 | 2100 nM | > 10000 nM | 540 nM | 182 nM | > 439 | 511 equiv | 660 nM | 330 nM | 663 nM | 360 equiv | > 10000 nM | 143 equiv | 8300 nM | > 80000 nM | 643 equiv | > 120 | > 10000 nM | viability at 24 h, 80 µM [32]: 80%; Activity (MIA PaCa-2 [33]): inactive |

— ChEMBL document CHEMBL4371099, “Bifunctional Duocarmycin Analogues as Inhibitors of Protein Tyrosine Kinases” (J Nat Prod, 2019)
